Measured values: ChEMBL document CHEMBL5143675, “Attenuating the Streptococcus pneumoniae Competence Regulon Using Urea-Bridged Cyclic Dominant-Negative Competence-Stimulating Peptide Analogs” (J Med Chem, 2022)
pEC50, pIC50: −log10 of the molar value. Where a SMILES comes first, the peptide text is derived from it. [ ]: non-standard residue; d: D form. Orn = NCCC[C@H](N)C(=O)O; Dab = NCC[C@H](N)C(=O)O; Dap = NC[C@H](N)C(=O)O

Tests used:
[1] = Antagonist activity against Streptococcus pneumoniae D39-pcomX-lacZ strain expressing ComD1 receptor assessed as inhibition of ComD1 receptor activity by beta-galactosidase reporter gene assay
In short: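 Reporter strains (pcomX::lacZ) grown on THY agar with 5% horse serum and 4 μg/mL chloramphenicol at 37 °C, 5% CO2; overnight THY broth culture diluted (1:50 D39, 1:10 TIGR4) and grown to early exponential phase (OD600 0.30–0.35 D39; 0.20–0.25 TIGR4). Primary screen at 10,000 nM peptide; EC50/IC50 from dose-response over a concentration range, three independent experiments, 95% confidence interval.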

[2] = Stability of the compound in CD-1 mouse assessed as drug degradation at 50 ug, iv by IVIS spectrum in vivo imaging analysis; format: ADME, organism-based; conditions: dose 50 µg
In short: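 Seven-week-old CD-1 mice (cohorts of 4–5) given Cy7.5-labelled peptide (50 μg/mouse) by retro-orbital i.v. injection, anaesthetized with 3% isoflurane and imaged by IVIS SpectrumCT fluorescence imaging.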

[3] = Antagonist activity against Streptococcus pneumoniae TIGR4-pcomX-lacZ strain expressing ComD2 receptor assessed as inhibition of ComD2 receptor activity by beta-galactosidase reporter gene assay
In short: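 TIGR4 pcomX::lacZ reporter grown on THY plates with 5% horse serum and 4 μg/mL chloramphenicol (8–9 h, 37 °C, 5% CO2). 2–3 colonies were grown overnight (15 h) in THY with chloramphenicol, diluted 1:10, and grown 3–4 h to OD600 0.20–0.25. Peptides were tested as competitive inhibitors against native CSP2. […] Three independent experiments.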

[4] = Agonist activity against Streptococcus pneumoniae TIGR4-pcomX-lacZ strain expressing ComD2 receptor assessed as activation of ComD2 receptor activity by beta-galactosidase reporter gene assay
In short: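 Reporter strains (pcomX::lacZ) grown on THY agar with 5% horse serum and 4 μg/mL chloramphenicol at 37 °C, 5% CO2; overnight THY broth culture diluted (1:50 D39, 1:10 TIGR4) and grown to early exponential phase (OD600 0.30–0.35 D39; 0.20–0.25 TIGR4).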

Row | pIC50 [1] | pIC50 [3] | Compound | also measured
1 | – | < 6.00 | CC[C@H](C)[C@H](NC(=O)[C@H](Cc1ccccc1)NC(=O)[C@H](CCCN)NC(=O)[C@H](CCCNC(=N)N)NC(=O)[C@H](Cc1ccccc1)NC(=O)[C@H](Cc1ccccc1)NC(=O)[C@H](CCCN)NC(=O)[C@H](CO)NC(=O)[C@H](CC(C)C)NC(=O)[C@H](CCCNC(=N)N)NC(=O)[C@H](CCSC)NC(=O)[C@H](C)N)C(=O)N[C@@H](CC(C)C)C(=O)N[C@@H](CCC(N)=O)C(=O)N[C@@H](CCCNC(=N)N)C(=O)N[C@@H](CCCCN)C(=O)N[C@@H](CCCCN)C(=O)O (H-AMRLS[Orn]FFR[Orn]FILQRKK-OH) | –
2 | – | < 6.00 | CC[C@H](C)[C@H](NC(=O)[C@H](Cc1ccccc1)NC(=O)[C@H](CCN)NC(=O)[C@H](CCCNC(=N)N)NC(=O)[C@H](Cc1ccccc1)NC(=O)[C@H](Cc1ccccc1)NC(=O)[C@H](CCN)NC(=O)[C@H](CO)NC(=O)[C@H](CC(C)C)NC(=O)[C@H](CCCNC(=N)N)NC(=O)[C@H](CCSC)NC(=O)[C@H](C)N)C(=O)N[C@@H](CC(C)C)C(=O)N[C@@H](CCC(N)=O)C(=O)N[C@@H](CCCNC(=N)N)C(=O)N[C@@H](CCCCN)C(=O)N[C@@H](CCCCN)C(=O)O (H-AMRLS[Dab]FFR[Dab]FILQRKK-OH) | –
3 | 6.47 | < 6.00 | CC[C@H](C)[C@H](NC(=O)[C@H](Cc1ccccc1)NC(=O)[C@H](CCCCN)NC(=O)[C@H](CCCNC(=N)N)NC(=O)[C@H](Cc1ccccc1)NC(=O)[C@H](Cc1ccccc1)NC(=O)[C@H](CCCN)NC(=O)[C@H](CO)NC(=O)[C@H](CC(C)C)NC(=O)[C@H](CCCNC(=N)N)NC(=O)[C@H](CCSC)NC(=O)[C@H](C)N)C(=O)N[C@@H](CC(C)C)C(=O)N[C@@H](CCC(N)=O)C(=O)N[C@@H](CCCNC(=N)N)C(=O)N[C@@H](CCCCN)C(=O)N[C@@H](CCCCN)C(=O)O (H-AMRLS[Orn]FFRKFILQRKK-OH) | –
4 | 6.66 | – | H-AMRLSKFFRKFILQRKK-OH | –

Continued, compound first:

Row | Compound | pIC50 [1] | pIC50 [3] | also measured
5 | CC[C@H](C)[C@H](NC(=O)[C@H](Cc1ccccc1)NC(=O)[C@H](CC(=O)O)NC(=O)[C@H](CCCNC(=N)N)NC(=O)[C@H](Cc1ccccc1)NC(=O)[C@H](Cc1ccccc1)NC(=O)[C@H](CCCCN)NC(=O)[C@H](CO)NC(=O)[C@H](CC(C)C)NC(=O)[C@H](CCCNC(=N)N)NC(=O)[C@H](CCSC)NC(=O)[C@H](C)N)C(=O)N[C@@H](CC(C)C)C(=O)N[C@@H](CCC(N)=O)C(=O)N[C@@H](CCCNC(=N)N)C(=O)N[C@@H](CCCCN)C(=O)N[C@@H](CCCCN)C(=O)O | 7.07 | – | –
6 | CC[C@H](C)[C@H](NC(=O)[C@H](Cc1ccccc1)NC(=O)[C@H](CC(=O)O)NC(=O)[C@H](CCCNC(=N)N)NC(=O)[C@H](Cc1ccccc1)NC(=O)[C@H](Cc1ccccc1)NC(=O)[C@H](CCCCN)NC(=O)[C@H](CO)NC(=O)[C@H](CC(C)C)NC(=O)[C@H](CCCNC(=N)N)NC(=O)[C@H](CCSC)NC(=O)[C@H](CCC(=O)O)NC(=O)CCCCC[N+]1=C(/C=C/C2=CC(=C/C=C3\N(C)c4ccc5ccccc5c4C3(C)C)/CCC2)C(C)(C)c2ccc3ccccc3c21)C(=O)N[C@@H](CC(C)C)C(=O)N[C@@H](CCC(N)=O)C(=O)N[C@@H](CCCNC(=N)N)C(=O)N[C@@H](CCCCN)C(=O)N[C@@H](CCCCN)C(=O)O | – | – | Drug degradation [2]: 36 h
7 | CC[C@H](C)[C@H](NC(=O)[C@H](Cc1ccccc1)NC(=O)[C@H](CN)NC(=O)[C@H](CCCNC(=N)N)NC(=O)[C@H](Cc1ccccc1)NC(=O)[C@H](Cc1ccccc1)NC(=O)[C@H](CCN)NC(=O)[C@H](CO)NC(=O)[C@H](CC(C)C)NC(=O)[C@H](CCCNC(=N)N)NC(=O)[C@H](CCSC)NC(=O)[C@H](C)N)C(=O)N[C@@H](CC(C)C)C(=O)N[C@@H](CCC(N)=O)C(=O)N[C@@H](CCCNC(=N)N)C(=O)N[C@@H](CCCCN)C(=O)N[C@@H](CCCCN)C(=O)O (H-AMRLS[Dab]FFR[Dap]FILQRKK-OH) | – | < 6.00 | –
8 | CC[C@H](C)[C@H](NC(=O)[C@H](Cc1ccccc1)NC(=O)[C@H](CCCCN)NC(=O)[C@H](CCCNC(=N)N)NC(=O)[C@H](Cc1ccccc1)NC(=O)[C@H](Cc1ccccc1)NC(=O)[C@H](CCN)NC(=O)[C@H](CO)NC(=O)[C@H](CC(C)C)NC(=O)[C@H](CCCNC(=N)N)NC(=O)[C@H](CCSC)NC(=O)[C@H](C)N)C(=O)N[C@@H](CC(C)C)C(=O)N[C@@H](CCC(N)=O)C(=O)N[C@@H](CCCNC(=N)N)C(=O)N[C@@H](CCCCN)C(=O)N[C@@H](CCCCN)C(=O)O (H-AMRLS[Dab]FFRKFILQRKK-OH) | 6.11 | < 6.00 | –
9 | H-EMRISRIILDFLFLRKK-OH | – | – | pEC50 [4]: 7.29
10 | CC[C@H](C)[C@H](NC(=O)[C@H](Cc1ccccc1)NC(=O)[C@H](CCN)NC(=O)[C@H](CCCNC(=N)N)NC(=O)[C@H](Cc1ccccc1)NC(=O)[C@H](Cc1ccccc1)NC(=O)[C@H](CCCN)NC(=O)[C@H](CO)NC(=O)[C@H](CC(C)C)NC(=O)[C@H](CCCNC(=N)N)NC(=O)[C@H](CCSC)NC(=O)[C@H](C)N)C(=O)N[C@@H](CC(C)C)C(=O)N[C@@H](CCC(N)=O)C(=O)N[C@@H](CCCNC(=N)N)C(=O)N[C@@H](CCCCN)C(=O)N[C@@H](CCCCN)C(=O)O (H-AMRLS[Orn]FFR[Dab]FILQRKK-OH) | – | < 6.00 | –
11 | CC[C@H](C)[C@H](NC(=O)[C@H](Cc1ccccc1)NC(=O)[C@H](CCCN)NC(=O)[C@H](CCCNC(=N)N)NC(=O)[C@H](Cc1ccccc1)NC(=O)[C@H](Cc1ccccc1)NC(=O)[C@H](CCN)NC(=O)[C@H](CO)NC(=O)[C@H](CC(C)C)NC(=O)[C@H](CCCNC(=N)N)NC(=O)[C@H](CCSC)NC(=O)[C@H](C)N)C(=O)N[C@@H](CC(C)C)C(=O)N[C@@H](CCC(N)=O)C(=O)N[C@@H](CCCNC(=N)N)C(=O)N[C@@H](CCCCN)C(=O)N[C@@H](CCCCN)C(=O)O (H-AMRLS[Dab]FFR[Orn]FILQRKK-OH) | – | < 6.00 | –
12 | CC[C@H](C)[C@H](NC(=O)[C@H](Cc1ccccc1)NC(=O)[C@H](CN)NC(=O)[C@H](CCCNC(=N)N)NC(=O)[C@H](Cc1ccccc1)NC(=O)[C@H](Cc1ccccc1)NC(=O)[C@H](CCCN)NC(=O)[C@H](CO)NC(=O)[C@H](CC(C)C)NC(=O)[C@H](CCCNC(=N)N)NC(=O)[C@H](CCSC)NC(=O)[C@H](C)N)C(=O)N[C@@H](CC(C)C)C(=O)N[C@@H](CCC(N)=O)C(=O)N[C@@H](CCCNC(=N)N)C(=O)N[C@@H](CCCCN)C(=O)N[C@@H](CCCCN)C(=O)O (H-AMRLS[Orn]FFR[Dap]FILQRKK-OH) | – | < 6.00 | –
13 | CC[C@H](C)[C@H](NC(=O)[C@H](Cc1ccccc1)NC(=O)[C@H](CCCCN)NC(=O)[C@H](CCCNC(=N)N)NC(=O)[C@H](Cc1ccccc1)NC(=O)[C@H](Cc1ccccc1)NC(=O)[C@H](CN)NC(=O)[C@H](CO)NC(=O)[C@H](CC(C)C)NC(=O)[C@H](CCCNC(=N)N)NC(=O)[C@H](CCSC)NC(=O)[C@H](C)N)C(=O)N[C@@H](CC(C)C)C(=O)N[C@@H](CCC(N)=O)C(=O)N[C@@H](CCCNC(=N)N)C(=O)N[C@@H](CCCCN)C(=O)N[C@@H](CCCCN)C(=O)O (H-AMRLS[Dap]FFRKFILQRKK-OH) | 6.34 | – | pEC50 [4]: 7.40
